pIC50: −log10 of the molar value.
Legend:
[1] = molecular target: T1, Reverse transcriptase (Human immunodeficiency virus 1, UniProt Q9WKE8); assay: Inhibition of HIV1 pNL4-3 reverse transcriptase wild type pNL4-3 by heteropolymeric DNA polymerase assay
How it was run: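 Heteropolymeric assay without ATP: plate-bound 18-mer DNA primer (~110 nM) with 50-mer 5′-A12-(GTCA)5 template (190 nM). dATP, dGTP, dCTP and BrdUTP at 1.0 μM each, in HEPES 50 mM pH 7.3, MgCl2 10 mM. RT 30–100 pM, 33°C for 180 min, then NaOH dehybridization and anti-BrdU-AP tracer read at 405 nm. IC50 from seven triphosphate concentrations; two to four runs in duplicate.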

[2] = molecular target: T1, Reverse transcriptase; assay: Inhibition of HIV1 LAI reverse transcriptase wild type in presence of 5 mM ATP by heteropolymeric DNA polymerase assay
How it was run: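 Heteropolymeric DNA assay with 5 mM ATP added: immobilized 18-mer primer, 5′-A12-(GTCA)5 50-mer template, dATP/dGTP/dCTP/BrdUTP at 1.0 μM each, HEPES 50 mM pH 7.3, MgCl2 10 mM. RT 30–100 pM, incubated at 33°C for 180 min. NaOH strand separation, then anti-BrdU-AP detection at 405 nm. IC50 fitted from seven inhibitor concentrations; two to four runs in duplicate.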

Compound	pIC50 [1]	pIC50 [2]
Nc1nc2c(c(=O)[nH]1)NCN2[C@H]1C=C[C@@H](COP(=O)(O)OP(=O)(O)OP(=O)(O)O)C1 [Carbovir-Triphosphate]	5.92	6.05
C[C@@H](Cn1cnc2c(N)ncnc21)OCP(=O)(O)OP(=O)(O)OP(=O)(O)O [Tenofovir diphospahte]	5.92	5.89
